# Assay results as given in paper PMC5858725 (Biochemistry, 2017).
# Where two headings read alike, the source gives them in different places.
# What was measured:
# [1] = system: WT CYP3A4; details: cited from earlier work
# [2] = target: T1, opt-WT CYP3A4 (Homo sapiens, UniProt P08684); assay: Stopped flow ligand binding kinetics, opt-WT CYP3A4; details: for Percentage of absorbance change observed during the fast kinetic phase / Percentage of absorbance change observed during the slow kinetic phase: 40 μM ligand
# [3] = target: T2, Cys-less CYP3A4 (Homo sapiens, UniProt P08684, C239T/C377A/C468S/C58A/C64M/C98A)
# [4] = system: WT CYP3A4; assay: Stopped flow ligand binding kinetics, WT CYP3A4; set-up: species or system human; details: for Percentage of absorbance change observed during the fast kinetic phase / Percentage of absorbance change observed during the slow kinetic phase: 40 μM ligand
# [5] = target: T2, Cys-less CYP3A4; assay: Stopped flow ligand binding kinetics, Cys-less CYP3A4; details: for Percentage of absorbance change observed during the fast kinetic phase / Percentage of absorbance change observed during the slow kinetic phase: 40 μM ligand
# [6] = target: T1, opt-WT CYP3A4
# [7] = target: T2, Cys-less CYP3A4; assay: BFC O-debenzylase activity in reconstituted system with CPR; assay type: biochemical; details: 0.1–0.6 M phosphate pH 7.4, all studied conditions; relative to WT and opt-WT
# Method in brief: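 N-terminally truncated (Δ3–22) CYP3A4 carrying C58A/C64M/C98A/C239T/C377A/C468S, co-expressed with GroESL in E. coli C41(DE3). […] Lipid-free reconstitution with rat cytochrome P450 reductase. Substrate 7-benzyloxy(4-trifluoromethyl)coumarin, O-debenzylated to a fluorescent product that is read fluorimetrically.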
# [8] = system: CPR; assay: Kinetics of CYP3A4 reduction with CPR; assay type: biochemical, rat; details: anaerobic
# [9] = 2 μM CYP3A4 mixed with 40 μM ligand, 0.6 M phosphate pH 7.4
# [10] = CO-saturated 0.1 M phosphate pH 7.4, 1 μM CYP3A4 and CPR, 30 μM MDZ, 100 μM NADPH
molecule,measurement,setting,value
"CC(C)C[C@H]1C(=O)N2CCC[C@H]2[C@]2(O)O[C@](NC(=O)[C@@H]3C=C4c5cccc6[nH]c(Br)c(c56)C[C@H]4N(C)C3)(C(C)C)C(=O)N12 [BEC, bromoergocryptine]",Kd,"[1]; read-out: Equilibrium Titrations, Ks, determined previously",300 nM
same,Percentage of absorbance change observed during the fast kinetic phase,[2]; 0.1 M phosphate pH 7.4,49%
same,Percentage of absorbance change observed during the slow kinetic phase,[2]; 0.1 M phosphate pH 7.4,51%
same,affinity lower than WT (from Ks),[3],1.5–2 fold
same,Kd,[3]; pH 7.4,450 ± 60 nM
same,Percentage of absorbance change observed during the fast kinetic phase,[4]; 0.1 M phosphate pH 7.4,52%
same,Percentage of absorbance change observed during the slow kinetic phase,[4]; 0.1 M phosphate pH 7.4,48%
same,Percentage of absorbance change observed during the fast kinetic phase,[5]; 0.1 M phosphate pH 7.4,54%
same,Percentage of absorbance change observed during the slow kinetic phase,[5]; 0.1 M phosphate pH 7.4,46%
same,affinity lower than WT (from Ks),[6],1.5–2 fold
same,Kd,[6]; pH 7.4,770 ± 140 nM
"O=c1cc(C(F)(F)F)c2ccc(OCc3ccccc3)cc2o1 [BFC, 7-benzyloxy-(4-trifluoromethyl)coumarin]","BFC oxidation (debenzylation) by Cys-less CYP3A4, faster than WT and opt-WT",[7],6–8 fold
"Cc1ncc2n1-c1ccc(Cl)cc1C(c1ccccc1F)=NC2 [MDZ, midazolam]",Kd,"[1]; read-out: Equilibrium Titrations, Ks, 0.1 M phosphate, determined previously",4800 nM
same,Kd,"[1]; read-out: Equilibrium Titrations, Ks, 0.6 M phosphate, determined previously",1800 nM
same,"Ligand Binding Kinetics, kfast",[2]; [9],0.26 ± 0.03 s⁻¹
same,"Ligand Binding Kinetics, kslow",[2]; [9],0.027 ± 0.004 s⁻¹
same,Percentage of absorbance change observed during the fast kinetic phase,[2]; 0.1 M phosphate pH 7.4,43%
same,Percentage of absorbance change observed during the slow kinetic phase,[2]; 0.1 M phosphate pH 7.4,57%
same,Percentage of absorbance change observed during the fast kinetic phase,[2]; 0.6 M phosphate pH 7.4,49%
same,Percentage of absorbance change observed during the slow kinetic phase,[2]; 0.6 M phosphate pH 7.4,51%
same,"Ligand Binding Kinetics, kfast",[4]; [9],3.4 ± 0.3 s⁻¹
same,"Ligand Binding Kinetics, kslow",[4]; [9],0.23 ± 0.04 s⁻¹
same,Percentage of absorbance change observed during the fast kinetic phase,[4]; 0.1 M phosphate pH 7.4,70%
same,Percentage of absorbance change observed during the slow kinetic phase,[4]; 0.1 M phosphate pH 7.4,30%
same,Percentage of absorbance change observed during the fast kinetic phase,[4]; 0.6 M phosphate pH 7.4,82%
same,Percentage of absorbance change observed during the slow kinetic phase,[4]; 0.6 M phosphate pH 7.4,18%
same,"Ligand Binding Kinetics, kfast",[5]; [9],0.27 ± 0.02 s⁻¹
same,"Ligand Binding Kinetics, kslow",[5]; [9],0.036 ± 0.003 s⁻¹
same,Percentage of absorbance change observed during the fast kinetic phase,[5]; 0.1 M phosphate pH 7.4,40%
same,Percentage of absorbance change observed during the slow kinetic phase,[5]; 0.1 M phosphate pH 7.4,60%
same,Percentage of absorbance change observed during the fast kinetic phase,[5]; 0.6 M phosphate pH 7.4,43%
same,Percentage of absorbance change observed during the slow kinetic phase,[5]; 0.6 M phosphate pH 7.4,57%
"CC(C)c1nc(CN(C)C(=O)N[C@H](C(=O)N[C@@H](Cc2ccccc2)C[C@H](O)[C@H](Cc2ccccc2)NC(=O)OCc2cncs2)C(C)C)cs1 [RIT, ritonavir]",Percentage of absorbance change observed during the fast kinetic phase,[4]; 0.1 M phosphate pH 7.4,70%
same,Percentage of absorbance change observed during the slow kinetic phase,[4]; 0.1 M phosphate pH 7.4,30%
"Cys-less: C58A/C64M/C98A/C239T/C377A/C468S variant of CYP3A4 from codon-optimized synthetic gene (protein, UniProt P08684 2-503, looked up, variant C58A C64M C98A C239T C377A C468S, Δ3–22 truncation) Cytochrome P450 3A4: ALIPDLAMETWLLLAVSLVLLYLYGTHSHGLFKKLGIPGPTPLPFLGNILSYHKGFAMFDMEMHKKYGKVWGFYDGQQPVLAITDPDMIKTVLVKEAYSVFTNRRPFGPVGFMKSAISIAEDEEWKRLRSLLSPTFTSGKLKEMVPIIAQYGDVLVRNLRREAETGKPVTLKDVFGAYSMDVITSTSFGVNIDSLNNPQDPFVENTKKLLRFDFLDPFFLSITVFPFLIPILEVLNITVFPREVTNFLRKSVKRMKESRLEDTQKHRVDFLQLMIDSQNSKETESHKALSDLELVAQSIIFIFAGYETTSSVLSFIMYELATHPDVQQKLQEEIDAVLPNKAPPTYDTVLQMEYLDMVVNETLRLFPIAMRLERVAKKDVEINGMFIPKGVVVMIPSYALHRDPKYWTEPEKFLPERFSKKNKDNIDPYIYTPFGSGPRNCIGMRFALMNMKLALIRVLQNFSFKPSKETQIPLKLSLGGLLQPEKPVVLKVESRDGTVSGA","First Electron Transfer from CPR, kfast",[8]; [10],1.22 ± 0.03 min⁻¹
same,"First Electron Transfer from CPR, kslow",[8]; [10],0.22 ± 0.02 min⁻¹
same,"First Electron Transfer from CPR, percentage of absorbance change in the fast phase","[8]; CO-saturated 0.1 M phosphate pH 7.4, 30 μM MDZ",64%
